Source: ChEMBL document CHEMBL2380245, “Synthesis and evaluation of 2,3-dinorprostaglandins: Dinor-PGD1 and 13-epi-dinor-PGD1 are peroxisome proliferator-activated receptor α/γ dual agonists” (Bioorg Med Chem Lett, 2013)
Active and inactive are the calls of the source.

How the values were obtained:
Type in all cases: cell-based
[1] = target: T1, Peroxisome proliferator-activated receptor alpha (Homo sapiens) (UniProt Q07869); experiment: Agonist activity at PPARalpha (unknown origin) transfected in HEK293 cells at 10 uM by luciferase reporter gene assay
T1 sequence (whole entry): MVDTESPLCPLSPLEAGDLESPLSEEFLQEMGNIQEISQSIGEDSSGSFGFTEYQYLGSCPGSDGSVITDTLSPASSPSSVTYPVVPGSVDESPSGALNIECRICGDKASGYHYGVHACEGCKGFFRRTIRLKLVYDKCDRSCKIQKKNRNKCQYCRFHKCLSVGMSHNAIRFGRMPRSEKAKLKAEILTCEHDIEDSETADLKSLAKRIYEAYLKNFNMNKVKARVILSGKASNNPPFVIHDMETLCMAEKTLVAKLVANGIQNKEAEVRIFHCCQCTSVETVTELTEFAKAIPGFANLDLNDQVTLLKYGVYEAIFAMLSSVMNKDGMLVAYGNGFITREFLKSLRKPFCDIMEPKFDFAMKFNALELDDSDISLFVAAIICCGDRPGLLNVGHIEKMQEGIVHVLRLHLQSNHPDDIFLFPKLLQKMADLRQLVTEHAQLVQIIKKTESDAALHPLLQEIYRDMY
In short: (§1)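 Luciferase PPAR reporter assay in transfected HEK293 cells, run following a previously reported protocol. Each receptor was tested alongside a subtype-selective reference agonist as control: PPARα at 10 µM, PPARδ at 100 nM and PPARγ at 10 µM.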

[2] = target: T1, Peroxisome proliferator-activated receptor alpha (Homo sapiens); experiment: Agonist activity at PPARalpha (unknown origin) transfected in HEK293 cells at 1 to 30 uM by luciferase reporter gene assay
[3] = target: T2, Peroxisome proliferator-activated receptor delta (Homo sapiens) (UniProt Q03181); experiment: Agonist activity at PPARdelta (unknown origin) transfected in HEK293 cells at 10 uM by luciferase reporter gene assay
T2 sequence (whole entry): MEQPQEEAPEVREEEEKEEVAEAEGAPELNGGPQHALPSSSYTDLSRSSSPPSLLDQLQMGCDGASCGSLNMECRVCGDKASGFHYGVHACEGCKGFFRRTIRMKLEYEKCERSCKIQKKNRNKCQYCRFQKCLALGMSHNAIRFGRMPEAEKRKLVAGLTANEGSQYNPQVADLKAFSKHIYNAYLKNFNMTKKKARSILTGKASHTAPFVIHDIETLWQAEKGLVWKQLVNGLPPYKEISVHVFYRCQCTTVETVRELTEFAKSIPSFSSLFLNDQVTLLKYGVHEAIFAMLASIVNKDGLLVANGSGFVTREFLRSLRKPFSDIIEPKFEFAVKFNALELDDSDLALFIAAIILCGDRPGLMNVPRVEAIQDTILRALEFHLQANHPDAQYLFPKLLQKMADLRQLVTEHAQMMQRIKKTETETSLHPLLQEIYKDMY

[4] = target: T3, Peroxisome proliferator-activated receptor gamma (Homo sapiens) (UniProt P37231); experiment: Agonist activity at PPARgamma (unknown origin) transfected in HEK293 cells at 10 uM by luciferase reporter gene assay; in short: as §1
T3 sequence (whole entry): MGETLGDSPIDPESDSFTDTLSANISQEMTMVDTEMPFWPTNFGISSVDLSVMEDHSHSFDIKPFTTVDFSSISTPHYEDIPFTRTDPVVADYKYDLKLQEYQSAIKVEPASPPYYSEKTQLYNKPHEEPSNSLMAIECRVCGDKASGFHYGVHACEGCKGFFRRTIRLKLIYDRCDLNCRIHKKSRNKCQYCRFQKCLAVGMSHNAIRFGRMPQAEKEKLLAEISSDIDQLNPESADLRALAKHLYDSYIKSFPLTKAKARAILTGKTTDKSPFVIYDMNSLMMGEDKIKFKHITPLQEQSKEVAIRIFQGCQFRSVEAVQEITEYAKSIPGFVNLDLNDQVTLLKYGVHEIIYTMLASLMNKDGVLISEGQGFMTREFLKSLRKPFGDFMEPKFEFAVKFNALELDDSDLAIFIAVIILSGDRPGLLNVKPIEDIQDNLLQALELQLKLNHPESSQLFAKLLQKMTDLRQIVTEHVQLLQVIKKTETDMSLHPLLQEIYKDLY

[5] = target: T3, Peroxisome proliferator-activated receptor gamma (Homo sapiens); experiment: Agonist activity at PPARgamma (unknown origin) transfected in HEK293 cells at 1 to 30 uM by luciferase reporter gene assay

Measured: Activity

CCCCC[C@H](O)/C=C/[C@H]1C(=O)C[C@H](O)[C@@H]1C/C=C\CCCC(=O)O
active: all assays above

CCCCC[C@H](O)/C=C/[C@H]1C(=O)C[C@H](O)[C@@H]1CCCCC(=O)O
active: [1] | [2] | [5]

CC1(COc2ccc(CC3SC(=O)NC3=O)cc2)CCCCC1 (stereo not given)
active: [1] | [3] | [4]

CCCCC/C=C/C=C1/C(=O)C=C[C@@H]1CCCCC(=O)O
active: [1] | [3] | [4]

CCCCC[C@@H](O)/C=C/[C@H]1C(=O)C[C@H](O)[C@@H]1CCCCC(=O)O
active: [1] | [2] | [5]

CC(C)(Oc1ccc(C(=O)c2ccc(Cl)cc2)cc1)C(=O)O
active: [1] | [3] | [4]
